Data on ten molecules can be found in ChEMBL document CHEMBL5244263, “Studies on fragment-based design of allosteric inhibitors of human factor XIa” (Bioorg Med Chem, 2020).

What is called inhibition is the drop in the measured response relative to a control, in per cent. For orientation: IC50 means the concentration that inhibits the measured activity by half.

Each structure is given as a SMILES string. Active and inactive are the calls of the source. No cut-off for these calls is given here.

The species named for test [1] is Homo sapiens. The experiment in a line: Selectivity for inhibition of human FXIa over human FXa.
In test [2] the target is Coagulation factor IX (Homo sapiens) (UniProt P00740). The experiment in a line: Inhibition of human FIXa at 500 uM by chromogenic substrate hydrolysis assay.
Test [3] addresses Chymotrypsinogen A (Bos taurus) (UniProt P00766). The experiment in a line: Inhibition of bovine alpha-chymotrypsin at 500 uM by chromogenic substrate hydrolysis assay.
The target of test [4] is Prothrombin (Homo sapiens) (UniProt P00734). Description: Inhibition of human thrombin at 500 uM by chromogenic substrate hydrolysis assay.
Test [5] addresses T1, Coagulation factor VII (Homo sapiens) (UniProt P08709).
T1 sequence (whole entry): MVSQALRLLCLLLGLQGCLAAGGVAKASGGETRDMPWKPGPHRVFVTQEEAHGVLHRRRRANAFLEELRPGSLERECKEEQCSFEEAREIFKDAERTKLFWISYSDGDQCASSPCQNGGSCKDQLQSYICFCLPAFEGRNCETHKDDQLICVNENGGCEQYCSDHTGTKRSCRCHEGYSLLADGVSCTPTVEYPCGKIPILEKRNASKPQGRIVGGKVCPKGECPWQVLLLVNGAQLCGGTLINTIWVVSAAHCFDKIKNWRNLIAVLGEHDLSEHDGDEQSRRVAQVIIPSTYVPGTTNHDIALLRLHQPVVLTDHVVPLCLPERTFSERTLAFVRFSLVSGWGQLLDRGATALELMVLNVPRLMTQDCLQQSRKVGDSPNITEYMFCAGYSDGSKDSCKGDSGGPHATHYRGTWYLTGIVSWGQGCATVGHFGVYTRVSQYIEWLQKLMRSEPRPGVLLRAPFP
The experiment in a line: Inhibition of FVIIa (unknown origin) at 500 uM by chromogenic substrate hydrolysis assay.

For test [6], the species on record is Homo sapiens. The experiment in a line: Selectivity for inhibition of human FXIa over human thrombin.
The species named for test [7] is Homo sapiens. The experiment in a line: Selectivity for inhibition of human FXIa over FVIIa (unknown origin).
For test [8], the species on record is Bos taurus. The experiment in a line: Inhibition of bovine trypsin using S-2222 as chromogenic substrate at 500 uM by chromogenic substrate hydrolysis assay.
The species named for test [9] is Homo sapiens. The experiment in a line: Selectivity for inhibition of human FXIa over human FIXa.
Test [10] concerns the target Plasma kallikrein (Homo sapiens) (UniProt P03952). Description: Inhibition of Kallikrein in human plasma at 500 uM by chromogenic substrate hydrolysis assay. The class given is cell-free.
Test [11] addresses T2, Coagulation factor XI (Homo sapiens, UniProt P03951). The experiment in a line: Inhibition of human FXIa using S-2366 as chromogenic substrate preincubated with enzyme for 10 mins followed by substrate addition by spectrophotometric analysis relative to control. Set-up: concentration or dose not given beside the values. The gist of the method: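 hFXIa (0.765 nM final) preincubated with inhibitor or reference solution for 10 min at 37 °C in pH 7.4 buffer (50 mM Tris-HCl, 150 mM NaCl, 0.1% PEG8000, 0.02% Tween80). S-2366 (345 μM final) then added, and residual activity read on a microplate reader.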

Test [12] in a line: Selectivity for inhibition of human FXIa over bovine alpha-chymotrypsin.
In test [13] the target is Coagulation factor X (Homo sapiens) (UniProt P00742). The experiment in a line: Inhibition of human FXa using methoxycarbonyl-D-cyclohexylglycyl-Gly-Arg-p-nitroanilide as substrate at 500 uM by chromogenic substrate hydrolysis assay.
The nature of test [14]: Selectivity for inhibition of human FXIa over bovine trypsin.
The species named for test [15] is Homo sapiens. Description: Selectivity for inhibition of human FXIa over Kallikrein in human plasma. The class given is cell-free.
The target in test [16] is T2, Coagulation factor XI. Description: Inhibition of human FXIa using S-2366 as chromogenic substrate preincubated with enzyme for 10 mins followed by substrate addition by spectrophotometric analysis.

Chain of Plasma kallikrein (Homo sapiens) (P03952 20-390 limits assumed): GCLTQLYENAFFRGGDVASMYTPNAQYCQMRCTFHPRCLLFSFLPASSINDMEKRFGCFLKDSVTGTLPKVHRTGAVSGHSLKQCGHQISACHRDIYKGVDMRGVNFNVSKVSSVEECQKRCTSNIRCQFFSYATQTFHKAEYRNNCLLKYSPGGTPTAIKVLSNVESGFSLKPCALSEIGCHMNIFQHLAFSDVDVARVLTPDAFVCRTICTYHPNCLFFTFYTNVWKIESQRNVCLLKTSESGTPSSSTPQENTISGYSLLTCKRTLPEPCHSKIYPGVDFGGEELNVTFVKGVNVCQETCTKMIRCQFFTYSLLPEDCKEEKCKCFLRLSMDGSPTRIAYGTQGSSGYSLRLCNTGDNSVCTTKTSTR
Chain of Plasma kallikrein (Homo sapiens) (P03952 391-638 limits assumed): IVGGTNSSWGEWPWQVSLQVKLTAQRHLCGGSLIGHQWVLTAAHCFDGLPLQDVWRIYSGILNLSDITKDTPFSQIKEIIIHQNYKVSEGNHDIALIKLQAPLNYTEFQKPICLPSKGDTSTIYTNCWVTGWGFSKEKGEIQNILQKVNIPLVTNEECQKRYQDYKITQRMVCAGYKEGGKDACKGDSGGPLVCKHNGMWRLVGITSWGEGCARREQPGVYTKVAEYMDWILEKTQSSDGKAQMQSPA
Chain of Coagulation factor IX (Homo sapiens) (P00740 47-191 limits assumed): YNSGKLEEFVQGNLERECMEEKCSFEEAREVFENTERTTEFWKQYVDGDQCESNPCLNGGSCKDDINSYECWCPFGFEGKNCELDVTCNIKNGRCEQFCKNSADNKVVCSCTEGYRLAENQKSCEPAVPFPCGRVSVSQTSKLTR
Chain of Coagulation factor IX (Homo sapiens) (P00740 227-461 limits assumed): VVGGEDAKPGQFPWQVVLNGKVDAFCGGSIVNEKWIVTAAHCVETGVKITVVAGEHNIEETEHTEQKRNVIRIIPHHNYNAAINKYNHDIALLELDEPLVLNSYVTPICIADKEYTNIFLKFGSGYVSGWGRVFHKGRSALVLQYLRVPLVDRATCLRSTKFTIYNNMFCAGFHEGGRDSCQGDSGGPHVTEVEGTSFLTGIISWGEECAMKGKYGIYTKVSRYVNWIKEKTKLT
Chain of Coagulation factor X (Homo sapiens) (P00742 41-179 limits assumed): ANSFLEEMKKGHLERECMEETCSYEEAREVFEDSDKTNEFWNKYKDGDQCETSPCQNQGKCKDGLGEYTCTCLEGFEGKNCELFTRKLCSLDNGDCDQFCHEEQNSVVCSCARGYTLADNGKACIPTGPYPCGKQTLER
Chain of Coagulation factor X (Homo sapiens) (P00742 235-488 limits assumed): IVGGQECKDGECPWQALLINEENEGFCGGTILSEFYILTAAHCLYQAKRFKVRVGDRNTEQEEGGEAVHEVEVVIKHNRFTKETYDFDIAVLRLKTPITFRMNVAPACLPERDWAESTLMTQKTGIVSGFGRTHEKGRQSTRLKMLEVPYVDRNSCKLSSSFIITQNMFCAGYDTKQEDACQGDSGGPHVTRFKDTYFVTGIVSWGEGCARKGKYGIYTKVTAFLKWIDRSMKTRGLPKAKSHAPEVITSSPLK
T2 sequence (P03951 19-387 limits assumed): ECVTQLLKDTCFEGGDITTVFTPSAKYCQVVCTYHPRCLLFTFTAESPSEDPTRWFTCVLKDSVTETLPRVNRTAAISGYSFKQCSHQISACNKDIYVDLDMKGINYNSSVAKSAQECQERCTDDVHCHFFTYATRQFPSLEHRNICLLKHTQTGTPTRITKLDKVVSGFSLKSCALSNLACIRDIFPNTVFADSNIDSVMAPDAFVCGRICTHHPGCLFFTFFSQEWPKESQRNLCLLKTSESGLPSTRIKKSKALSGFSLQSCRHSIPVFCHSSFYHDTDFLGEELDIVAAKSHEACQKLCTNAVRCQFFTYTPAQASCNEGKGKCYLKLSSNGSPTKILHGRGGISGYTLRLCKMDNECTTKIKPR
T2 sequence (P03951 388-625 limits assumed): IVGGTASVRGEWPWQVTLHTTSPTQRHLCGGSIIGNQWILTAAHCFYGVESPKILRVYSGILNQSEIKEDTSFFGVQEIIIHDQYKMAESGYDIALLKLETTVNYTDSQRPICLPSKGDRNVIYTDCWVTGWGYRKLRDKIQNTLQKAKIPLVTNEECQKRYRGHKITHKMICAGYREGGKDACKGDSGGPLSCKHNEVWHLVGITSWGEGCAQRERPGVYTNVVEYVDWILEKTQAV

`O=c1c2ccccc2nc(-c2ccc(OS(=O)(=O)O)cc2)n1CCCCCn1c(-c2ccc(OS(=O)(=O)O)cc2)nc2ccccc2c1=O`: the Selectivity ratio in test [1], in [6], in test [7], in [9], in test [12] and in [14] was over 63 throughout. Besides, the Selectivity ratio in test [15] is over 63. The inhibition result in test [2], in test [3], in test [4], in test [5], in test [8] and in [10] was “inactive” throughout. Also, the inhibition entry in [13] is “inactive”. Besides, the inhibition in test [11] stood at 92%. Also, in test [16], the IC50 amounted to 49 µM.
For the molecule `O=c1c2ccccc2nc(-c2ccc(OS(=O)(=O)O)cc2)n1CCCCCCCn1cc(Cn2c(-c3ccc(OS(=O)(=O)O)cc3)nc3ccccc3c2=O)nn1`, the Selectivity ratio in test [1], in [6], in test [7], in test [9], in [12] and in test [14] was over 63 throughout. Further, the Selectivity ratio in test [15] is over 63. The inhibition entry in [2], in test [3], in test [4], in [5], in [8] and in test [10] was “inactive” in each case. In addition, the inhibition entry in test [13] was “inactive”. Besides, the inhibition in test [11] is 103%. In addition, the IC50 in test [16] came out at 51 µM.
For `O=c1c(OS(=O)(=O)O)c(-c2ccc(OS(=O)(=O)O)c(OS(=O)(=O)O)c2)oc2cc(OS(=O)(=O)O)cc(OCc3cn(CCCCCCCn4c(-c5ccc(OS(=O)(=O)O)cc5)nc5ccccc5c4=O)nn3)c12`, the inhibition entry in test [2], in test [3], in test [4], in [5], in test [8] and in [10] was “inactive” in each case. Besides, the inhibition result in test [13] was “inactive”. For the same molecule, inhibition in [16] was half-maximal at 139 µM (IC50).
On to `O=c1c2ccccc2nc(-c2cccc(OS(=O)(=O)O)c2)n1Cc1cccc(Cn2c(-c3cccc(OS(=O)(=O)O)c3)nc3ccccc3c2=O)c1`, for which the Selectivity ratio in [1], in test [6], in [7], in test [9], in test [12] and in test [14] was over 63 throughout. For the same molecule, the Selectivity ratio in test [15] was over 63. The inhibition result in [2], in test [3], in [4], in test [5], in [8] and in [10] was “inactive” in each case. Moreover, the inhibition result in test [13] was “inactive”. Also, in test [11], the inhibition is 92%. Moreover, 60 µM corresponded to half-maximal inhibition in test [16] (IC50).
`O=c1c(OS(=O)(=O)O)c(-c2ccc(OS(=O)(=O)O)c(OS(=O)(=O)O)c2)oc2cc(OS(=O)(=O)O)cc(OCc3cn(CCCCCCCCn4c(-c5ccc(OS(=O)(=O)O)cc5)nc5ccccc5c4=O)nn3)c12`: the inhibition entry in test [2], in test [3], in test [4], in test [5], in test [8] and in test [10] was “inactive” throughout. For the same molecule, the inhibition entry in test [13] was “inactive”. Moreover, the IC50 in [16] is 133 µM.
For `O=c1c2ccccc2nc(-c2ccc(OS(=O)(=O)O)cc2)n1Cc1ccccc1Cn1c(-c2ccc(OS(=O)(=O)O)cc2)nc2ccccc2c1=O`, the Selectivity ratio in test [1], in [6], in test [7], in test [9], in test [12] and in [14] was over 63 in each case. In addition, the Selectivity ratio in test [15] was over 63. In addition, the inhibition result in test [2], in test [3], in test [4], in test [5], in test [8] and in [10] was “inactive” in each case. Besides, the inhibition result in test [13] is “inactive”. Moreover, in [11], the inhibition came out at 87%. The IC50 in [16] worked out at 57 µM.
For the molecule `O=c1c2ccccc2nc(-c2ccc(OS(=O)(=O)O)cc2)n1CCCCCCCCCn1cc(Cn2c(-c3ccc(OS(=O)(=O)O)cc3)nc3ccccc3c2=O)nn1`, the Selectivity ratio in [1], in test [6], in test [7], in test [9], in [12] and in [14] was over 63 throughout. The Selectivity ratio in test [15] is over 63. Besides, the inhibition result in test [2], in test [3], in [4], in test [5], in test [8] and in [10] was “inactive” each time. The inhibition entry in [13] was “inactive”. Further, in test [11], the inhibition was 100%. It took 34 µM to reach half-maximal inhibition in test [16] (IC50).
As to `O=c1c2ccccc2nc(-c2ccc(OS(=O)(=O)O)cc2)n1CCCCCCCn1c(-c2ccc(OS(=O)(=O)O)cc2)nc2ccccc2c1=O`, the Selectivity ratio in test [1], in test [6], in test [7], in test [9], in test [12] and in test [14] was over 63 throughout. In addition, in test [15], the Selectivity ratio was over 63. For the same molecule, the inhibition entry in test [2], in test [3], in [4], in [5], in test [8] and in test [10] was “inactive” throughout. Besides, the inhibition result in test [13] was “inactive”. In addition, the inhibition in [11] amounted to 96%. The same molecule returned a 50% inhibitory concentration (IC50) in test [16] of 23 µM.
For `O=c1c(OS(=O)(=O)O)c(-c2ccc(OS(=O)(=O)O)c(OS(=O)(=O)O)c2)oc2cc(OS(=O)(=O)O)cc(OCc3cn(CCCCCCCCCCn4c(-c5ccc(OS(=O)(=O)O)cc5)nc5ccccc5c4=O)nn3)c12`, the inhibition entry in test [2], in test [3], in [4], in test [5], in test [8] and in test [10] was “inactive” in each case. For the same molecule, the inhibition entry in [13] was “inactive”. The molecule further showed an IC50 in test [16] of 51 µM.
As to `O=c1c(OS(=O)(=O)O)c(-c2ccc(OS(=O)(=O)O)c(OS(=O)(=O)O)c2)oc2cc(OS(=O)(=O)O)cc(OCc3cn(CCCCCCCCCn4c(-c5ccc(OS(=O)(=O)O)cc5)nc5ccccc5c4=O)nn3)c12`, the inhibition entry in test [2], in test [3], in [4], in [5], in [8] and in test [10] was “inactive” each time. The inhibition entry in [13] is “inactive”. Moreover, the IC50 in test [16] is 37 µM.
